The subject of series [1] is OVCAR-5. The series can be described thus: Growth inhibition of human OVCAR5 cells after 72 hrs by CCK8 assay. Format: functional, cell-based. To be noted: OVCAR-5, 72 h. The gist of the method: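 Cells were seeded at 2000–3000 per well and grown 24 h in serum-containing medium. They were then exposed to serially diluted compound for 72 h at 37 °C, 5% CO2. CCK8 reagent was added for 1–4 h and absorbance read at 450 nm. Inhibition = (AC − AS)/(AC − Ab) × 100%. IC50 is the average of at least three independent determinations.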
Background: Tetrazolium dyes change colour on reduction, which living cells bring about.

The target of series [2] is mTOR/FKBP12A/FKBP12B (Homo sapiens, UniProt P42345+P62942+P68106). The series can be described thus: Inhibition of full length recombinant human mTOR/FKBP12. The series is classed as protein-complex assay.
Series [3] concerns the target Serine-protein kinase ATM (Homo sapiens, UniProt Q13315). The experiment in a line: Inhibition of full length recombinant human ATM.
Series [4] addresses ATR/ATRIP (Homo sapiens) (UniProt Q13535+Q8WXE1). The series can be described thus: Inhibition of full length recombinant human ATR /ATRIP at 1 uM relative to control. The series is classed as protein-complex assay. In short, it runs like this:
(§1)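 Eurofins KinaseProfiler panel with compound at a single 1 μM concentration. ATP at the Km of each kinase. Result is % inhibition, mean of two independent experiments.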

Series [5] concerns the target PI3K p110 alpha/p85 alpha (Mus musculus) (UniProt P26450+P42337). The experiment in a line: Inhibition of full length recombinant mouse PI3K p110alpha/p85alpha at 1 uM relative to control. The series is classed as protein-complex assay. The gist of the method: as §1
The target of series [6] is PI3K p110 beta/p85 beta (Mus musculus) (UniProt Q8BTI9+O08908). The series can be described thus: Inhibition of full length recombinant mouse PI3K p110beta/p85beta at 1 uM relative to control. Format: protein-complex assay. In short, it runs like this: as §1
Series [7] concerns the target PI3K p110 delta/p85 alpha (Mus musculus) (UniProt P26450+O35904). The series can be described thus: Inhibition of full length recombinant mouse PI3K p110delta/p85alpha at 1 uM relative to control. The series is classed as protein-complex assay. The gist of the method: as §1
The species entered for series [8] is Mus musculus. The experiment in a line: Inhibition of full length recombinant mouse p85alpha/PI3K p110alpha E542K mutant at 1 uM relative to control. In short, it runs like this:
as §1

Series [9] concerns PI3-kinase p110-alpha/p85-alpha (Homo sapiens), P27986+P42336 [H1047R]. The series can be described thus: Inhibition of full length recombinant human p85alpha/PI3K p110alpha H1047R mutant at 1 uM relative to control. The gist of the method:
as §1

In series [10] the test system is PI3-kinase p110-alpha/p85-alpha (Homo sapiens), P27986+P42336 [E545K]. The experiment in a line: Inhibition of full length recombinant human p85alpha/PI3K p110alpha E545K mutant at 1 uM relative to control. The gist of the method: as §1
Series [11] concerns T47D. The experiment in a line: Cell cycle arrest in human T47D cells assessed as accumulation at G0/G1 phase at 0.25 to 0.5 uM after 24 hrs by propidium iodide-staining based flow cytometric analysis. The series is classed as functional. The gist of the method: (§2)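 Cells were seeded at 5 × 10^5 cells/mL. At 24 h after plating they were treated with increasing concentrations for 24 h, washed in PBS, and fixed in ice-cold 70% ethanol for at least 24 h. They were stained with propidium iodide plus RNase A for 30 min at 37 °C and analysed by flow cytometry for phase distribution.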
(Flow cytometry measures light scatter and fluorescence of single cells or particles in a stream.)

The test system of series [12] is SiHa. The experiment in a line: Cell cycle arrest in human SiHa cells assessed as decrease in S-phase at 0.25 to 0.5 uM after 24 hrs by propidium iodide-staining based flow cytometric analysis. Format: functional. The gist of the method:
as §2

In series [13] the test system is HeLa. The experiment in a line: Cell cycle arrest in human HeLa cells assessed as accumulation at G0/G1 phase at 0.5 to 1 uM after 24 hrs by propidium iodide-staining based flow cytometric analysis. The series is classed as functional. In short, it runs like this:
as §2

For series [14], the system named is SiHa. The experiment in a line: Induction of autophagy in human SiHa cells assessed as increase in LC3-2 level at 0.5 to 1 uM after 48 hrs by Western blot analysis. Format: functional, cell-based. The gist of the method:
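Cells treated with test agents at several concentrations for 2 days (48 h). LC3B-II detected by Western blot on lysates, with β-actin as internal control. Membranes blocked in 5% skim milk, primary antibodies at 4 °C overnight, peroxidase-conjugated anti-mouse or anti-rabbit IgG secondary, ECL detection.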
On the technique in general: A western blot detects proteins with antibodies after separation by electrophoresis.

Series [15] is filed under the species Homo sapiens. The series can be described thus: Inhibition of mTORC1 in human MCF7 cells assessed as reduction in 4E-BP1 phosphorylation at Ser65 residues at 0.25 to 0.5 uM by Western blot analysis. Format: cell-based. In short, it runs like this: (§3)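 Cells treated with the indicated concentrations, then whole-cell lysates immunoblotted. mTORC1 activity read as S6 and 4E-BP1 phosphorylation; mTORC2 activity read as AKT Ser473 phosphorylation. Blocking in 5% skim milk, primary antibodies at 4 °C overnight, peroxidase-conjugated secondary, ECL detection.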

The species named for series [16] is Homo sapiens. The experiment in a line: Inhibition of mTORC1 in human SiHa cells assessed as reduction in 4E-BP1 phosphorylation at Ser65 residues at 0.25 to 0.5 uM by Western blot analysis. The series is classed as cell-based. The gist of the method: as §3
The subject of series [17] is HeLa. The series can be described thus: Inhibition of mTORC1 in human HeLa cells assessed as reduction in S6 phosphorylation at Ser 240/244 residues at 0.5 to 1 uM by Western blot analysis. The series is classed as cell-based. In short, it runs like this: as §3
The species entered for series [18] is Homo sapiens. The experiment in a line: Inhibition of mTORC2 in human MCF7 cells assessed as reduction in AKT phosphorylation at Ser473 residues at 0.25 to 0.5 uM by Western blot analysis. Format: cell-based. The gist of the method: as §3
For series [19], the species on record is Homo sapiens. The experiment in a line: Inhibition of mTORC2 in human SiHa cells assessed as reduction in AKT phosphorylation at Ser473 residues at 0.25 to 0.5 uM by Western blot analysis. The series is classed as cell-based. In short, it runs like this:
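Cells exposed to a range of compound concentrations; whole-cell lysates immunoblotted for phospho-AKT (Ser473) as the mTORC2 readout, alongside S6 and 4E-BP1 phosphorylation for mTORC1. Membranes blocked in 5% skim milk, primary antibodies overnight at 4 °C, peroxidase-conjugated anti-mouse or anti-rabbit IgG secondary, ECL detection. Rapamycin as comparator.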

Series [20] concerns T47D. The experiment in a line: Antitumor activity against human T47D cells xenografted in BALB/c nude mouse assessed as decrease in tumor growth at 60 mg/kg, po administered via gavage after 3 weeks relative to control. The series is classed as functional. To be noted: 504 h, read-out: TGI.
For series [21], the system named is Mus musculus. The series can be described thus: Toxicity in BALB/c nude mouse xenografted with human T47D cells assessed as decrease in body weight at 15 to 60 mg/kg, po administered via gavage for 3 weeks measured during compound dosing. Format: organism-based. To be noted: in vivo, 504 h. In short, it runs like this:
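BALB/c nude mice, 6−8 weeks old, injected subcutaneously with 100 μL T-47D cells at 2 × 10^7 per mL in serum-free medium. At 100−120 mm3, randomized to 5 groups of 5: 15, 30 or 60 mg/kg/d, rapamycin 60 mg/kg/d, or vehicle. Dosed daily by intragastric route in DMSO for 3 weeks. Side effects checked daily; body weight every other day.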

A short description of series [22]: Cmax in Sprague-Dawley rat at 20 mg/kg, po administered as single dose by HPLC analysis. The series is classed as ADME, organism-based. Set-up: dose 20 mg/kg, route oral. To be noted: in vivo. In short, it runs like this:
(§4)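 Rats fasted overnight, then given one 20 mg/kg dose either iv or po. Blood was collected and centrifuged at once to obtain plasma. Plasma drug levels were measured by HPLC, and PK parameters were derived from the concentration-time data.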

Series [23] can be described thus: Clearance in Sprague-Dawley rat at 20 mg/kg, iv administered as single dose by HPLC analysis. Format: ADME, organism-based. To be noted: in vivo. The gist of the method:
as §4

Series [24] can be described thus: Clearance in Sprague-Dawley rat at 20 mg/kg, po administered as single dose by HPLC analysis. Format: ADME, organism-based. To be noted: in vivo. In short, it runs like this: as §4

Here are results for 1 compound from ChEMBL document CHEMBL4020823, “Highly Selective, Potent, and Oral mTOR Inhibitor for Treatment of Cancer as Autophagy Inducer” (J Med Chem, 2018).

Calls of active or inactive are those of the source. The rule behind the calls is not given here.

Sequence of ATR/ATRIP (Homo sapiens) (Q13535 whole entry, looked up): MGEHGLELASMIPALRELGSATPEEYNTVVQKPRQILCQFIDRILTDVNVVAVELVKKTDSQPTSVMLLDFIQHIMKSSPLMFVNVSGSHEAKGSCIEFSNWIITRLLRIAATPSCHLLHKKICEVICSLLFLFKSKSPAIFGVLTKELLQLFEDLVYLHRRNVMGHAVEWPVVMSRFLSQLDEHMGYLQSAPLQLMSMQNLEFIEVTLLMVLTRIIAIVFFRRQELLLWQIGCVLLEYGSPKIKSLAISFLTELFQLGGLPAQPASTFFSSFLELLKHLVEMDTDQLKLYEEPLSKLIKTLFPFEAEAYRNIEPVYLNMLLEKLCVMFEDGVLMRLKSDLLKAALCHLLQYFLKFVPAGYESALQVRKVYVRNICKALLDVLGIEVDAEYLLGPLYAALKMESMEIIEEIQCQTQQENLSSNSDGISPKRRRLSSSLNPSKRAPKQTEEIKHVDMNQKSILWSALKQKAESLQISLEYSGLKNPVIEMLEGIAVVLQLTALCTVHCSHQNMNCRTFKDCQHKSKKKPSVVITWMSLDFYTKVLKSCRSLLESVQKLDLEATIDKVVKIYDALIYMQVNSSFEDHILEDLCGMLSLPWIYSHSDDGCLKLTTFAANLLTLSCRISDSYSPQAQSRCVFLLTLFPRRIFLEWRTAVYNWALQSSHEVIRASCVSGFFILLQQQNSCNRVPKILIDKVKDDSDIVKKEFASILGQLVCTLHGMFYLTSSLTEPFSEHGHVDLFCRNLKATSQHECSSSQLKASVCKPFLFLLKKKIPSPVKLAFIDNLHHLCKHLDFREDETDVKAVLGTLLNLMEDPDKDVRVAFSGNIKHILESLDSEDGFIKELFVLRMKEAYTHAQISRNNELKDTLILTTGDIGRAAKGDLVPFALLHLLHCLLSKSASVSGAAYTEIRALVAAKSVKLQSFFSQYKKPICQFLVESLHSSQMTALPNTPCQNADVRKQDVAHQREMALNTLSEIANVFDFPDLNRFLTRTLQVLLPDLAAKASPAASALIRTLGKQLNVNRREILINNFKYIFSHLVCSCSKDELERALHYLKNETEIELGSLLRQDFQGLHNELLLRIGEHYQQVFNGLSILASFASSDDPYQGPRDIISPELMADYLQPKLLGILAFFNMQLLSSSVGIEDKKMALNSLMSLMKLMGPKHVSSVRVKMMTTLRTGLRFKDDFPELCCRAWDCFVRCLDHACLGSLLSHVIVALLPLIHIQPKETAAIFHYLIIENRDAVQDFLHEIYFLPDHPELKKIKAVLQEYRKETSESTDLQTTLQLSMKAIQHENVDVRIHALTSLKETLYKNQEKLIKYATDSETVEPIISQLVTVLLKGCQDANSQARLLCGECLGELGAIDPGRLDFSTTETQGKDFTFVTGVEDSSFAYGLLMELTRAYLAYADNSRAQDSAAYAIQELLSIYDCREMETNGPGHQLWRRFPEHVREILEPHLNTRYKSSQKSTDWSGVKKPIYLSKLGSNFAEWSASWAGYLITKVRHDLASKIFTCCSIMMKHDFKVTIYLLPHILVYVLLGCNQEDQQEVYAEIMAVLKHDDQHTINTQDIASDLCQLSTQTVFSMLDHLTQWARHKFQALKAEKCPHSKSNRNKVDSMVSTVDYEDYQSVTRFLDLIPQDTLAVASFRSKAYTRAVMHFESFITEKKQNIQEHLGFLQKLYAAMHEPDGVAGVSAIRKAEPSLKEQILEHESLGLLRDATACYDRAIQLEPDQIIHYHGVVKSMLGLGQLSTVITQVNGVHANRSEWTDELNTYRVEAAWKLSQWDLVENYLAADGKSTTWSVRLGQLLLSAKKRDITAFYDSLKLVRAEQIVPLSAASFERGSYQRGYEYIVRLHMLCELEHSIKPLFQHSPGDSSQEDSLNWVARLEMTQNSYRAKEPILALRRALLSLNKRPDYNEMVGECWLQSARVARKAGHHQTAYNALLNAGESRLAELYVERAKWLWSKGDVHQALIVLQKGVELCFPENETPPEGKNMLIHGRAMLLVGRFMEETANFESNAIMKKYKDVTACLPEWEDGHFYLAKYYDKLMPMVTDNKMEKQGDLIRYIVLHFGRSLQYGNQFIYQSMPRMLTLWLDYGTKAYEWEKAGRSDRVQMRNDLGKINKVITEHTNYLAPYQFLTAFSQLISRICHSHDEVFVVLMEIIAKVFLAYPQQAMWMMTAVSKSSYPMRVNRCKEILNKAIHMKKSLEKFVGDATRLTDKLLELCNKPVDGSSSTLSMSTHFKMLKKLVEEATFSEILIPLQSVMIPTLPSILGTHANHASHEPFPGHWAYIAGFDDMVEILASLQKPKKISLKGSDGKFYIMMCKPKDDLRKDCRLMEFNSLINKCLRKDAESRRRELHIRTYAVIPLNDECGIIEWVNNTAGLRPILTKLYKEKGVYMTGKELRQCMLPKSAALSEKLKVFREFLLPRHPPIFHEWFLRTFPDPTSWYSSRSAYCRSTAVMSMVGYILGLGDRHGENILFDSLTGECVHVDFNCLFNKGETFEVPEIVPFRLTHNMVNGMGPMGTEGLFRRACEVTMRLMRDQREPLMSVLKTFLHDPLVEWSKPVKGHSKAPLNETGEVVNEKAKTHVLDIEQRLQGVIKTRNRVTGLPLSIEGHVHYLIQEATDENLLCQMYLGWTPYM
Sequence of ATR/ATRIP (Homo sapiens) (Q8WXE1 whole entry, looked up): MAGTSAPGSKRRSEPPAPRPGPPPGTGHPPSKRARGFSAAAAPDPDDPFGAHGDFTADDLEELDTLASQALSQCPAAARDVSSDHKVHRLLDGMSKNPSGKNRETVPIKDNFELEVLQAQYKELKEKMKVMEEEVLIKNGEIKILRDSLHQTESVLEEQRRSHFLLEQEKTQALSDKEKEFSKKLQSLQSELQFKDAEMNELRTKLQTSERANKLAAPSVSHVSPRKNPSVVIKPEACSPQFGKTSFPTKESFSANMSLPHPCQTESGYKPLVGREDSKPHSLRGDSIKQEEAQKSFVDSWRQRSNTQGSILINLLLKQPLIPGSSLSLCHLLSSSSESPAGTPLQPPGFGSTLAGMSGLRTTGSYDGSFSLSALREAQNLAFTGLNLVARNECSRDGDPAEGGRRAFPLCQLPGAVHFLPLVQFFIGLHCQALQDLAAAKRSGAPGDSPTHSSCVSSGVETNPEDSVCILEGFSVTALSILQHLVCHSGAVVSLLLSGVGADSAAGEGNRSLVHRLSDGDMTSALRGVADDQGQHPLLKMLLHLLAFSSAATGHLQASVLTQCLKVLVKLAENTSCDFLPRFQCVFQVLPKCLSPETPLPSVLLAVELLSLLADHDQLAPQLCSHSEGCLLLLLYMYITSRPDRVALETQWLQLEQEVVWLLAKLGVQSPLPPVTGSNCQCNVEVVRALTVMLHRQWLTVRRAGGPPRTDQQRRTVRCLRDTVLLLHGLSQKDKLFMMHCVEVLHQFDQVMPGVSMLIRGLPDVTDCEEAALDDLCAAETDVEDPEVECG
Sequence of mTOR/FKBP12A/FKBP12B (P62942 2-108 limits assumed, other chains not shown): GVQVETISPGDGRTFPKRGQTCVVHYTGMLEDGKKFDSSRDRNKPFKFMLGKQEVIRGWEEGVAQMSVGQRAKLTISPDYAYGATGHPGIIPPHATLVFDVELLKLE
Sequence of mTOR/FKBP12A/FKBP12B (P68106 whole entry, other chains not shown): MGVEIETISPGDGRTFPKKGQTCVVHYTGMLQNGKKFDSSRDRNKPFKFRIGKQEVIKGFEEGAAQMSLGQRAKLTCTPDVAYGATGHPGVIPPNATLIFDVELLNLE

On to `N#CCN1CCC(n2c(=O)cnc3cnc4ccc(-c5ccc(N)nc5)cc4c32)CC1`, for which the half-maximal inhibitory concentration (IC50) in series [1] came out at 2830 nM; in [2], 8 nM; in [3] it was 62 nM. Besides, the inhibition in [4] was determined as 24%; in series [5], 17%; in series [6] it was 8%; in series [7], 4%; in [8], 10%; in series [9] it was 2%. In addition, the inhibition in [10] was found to be 13%. Besides, the result in series [11], in series [12], in series [13] and in [14] was Active. In addition, the inhibition result in series [15], in [16], in [17], in series [18] and in series [19] was “Active” in each case. In addition, the inhibition in vivo at 60 mg/kg in series [20] came to 83.7%. Further, in series [21], the Activity result is “Non-Toxic”. Also, in series [22], the Cmax is 807 ng/mL. The clearance in [23] is 25.5 mL/min/kg. In series [24], this compound showed a CL/F of 58.5 mL/min/kg.

The term IC50 denotes the concentration at which inhibition is half-maximal. As usually defined, the inhibition is the percentage by which the read-out fell short of the control. What is called Cmax is the peak of the concentration-time curve. By clearance is commonly meant a measure of how efficiently the substance is removed, as volume per time. A low value points to inefficient removal. As usually defined, the CL/F is the apparent clearance, not corrected for the fraction that reaches the circulation.
